From ChEMBL document CHEMBL4145692, “Discovery of a Locally and Orally Active CXCL12 Neutraligand (LIT-927) with Anti-inflammatory Effect in a Murine Model of Allergic Airway Hypereosinophilia” (J Med Chem, 2018) come the findings set out here.

Values after ≈ are worked out from the molar mass of the structure shown.

The test system of series [1] is Mus musculus. Description: Toxicity in Balb/c mouse model of hypereosinophilia assessed as reduction in spleen weight at 12.6 umol/kg, ip dosed daily 2 hrs before allergen challenge for 3 days and measured 24 hrs after last dose. The series is classed as organism-based. Further details: scale not given: the % may be the effect or the level left. Conditions: in vivo. An outline of the steps: (§1)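 Same OVA model with i.p. dosing 2 h before each of the three challenges: neutraligands 350 μmol/kg in PBS/CMC 1%, AMD3100 12.6 μmol/kg, dexamethasone 2.5 μmol/kg. Body and spleen weight loss recorded 24 h after three daily administrations; n=6/group.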

The test system of series [2] is Mus musculus. Description: Toxicity in Balb/c mouse model of hypereosinophilia assessed as reduction in body weight at 12.6 umol/kg, ip dosed daily 2 hrs before allergen challenge for 3 days and measured 24 hrs after last dose. The series is classed as organism-based. On the set-up: scale not given: the % may be the effect or the level left. Conditions: in vivo. An outline of the steps: as §1

The species named for series [3] is Mus musculus. Description: animal or person. Conditions: Balb/c, ip, read-out: INH.
Series [4] concerns the target T1, Stromal cell-derived factor 1 (Homo sapiens, UniProt P48061). Description: Binding affinity to Texas Red-labelled CXCL12 (unknown origin) assessed as inhibition of CXCL12-Texas Red binding to EGFP-labeled human CXCR4 expressed in HEK293 cell membranes at 10 uM pre-incubated for 1 hr by FRET-based binding assay. The method, boiled down: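 FRET binding assay in EGFP-CXCR4 HEK-293 cells. Compound at 10 μM preincubated with CXCL12 before addition to the cells; binding read as EGFP emission at 510 nm after CXCL12-Texas Red addition. T134 (20 μM) used as control.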

A short description of series [5]: Kinetic solubility in pH 7.4 HEPES-BSA buffer at 5 uM incubated for 24 hrs at 20 degC by HPLC method. The series is classed as physicochemical. Conditions: read-out: Kinetic_solubility. An outline of the steps: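 Compound added from 10 mM DMSO stock to 5 μM in pH 7.4 HEPES-BSA buffer (1 g/L BSA), shaken 24 h at 20 °C. After centrifugation, supernatant concentration measured by HPLC against 5 and 10 μM standards.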

The target of series [6] is T1, Stromal cell-derived factor 1. In words: Binding affinity to Texas Red-labelled CXCL12 (unknown origin) assessed as inhibition of CXCL12-Texas Red binding to EGFP-labeled human CXCR4 expressed in HEK293 cell membranes at 1 uM pre-incubated for 1 hr by FRET-based binding assay. The method, boiled down:
(§2)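 HEK-293 cells stably expressing human EGFP-CXCR4, 10⁶ cells/ml in HEPES buffer pH 7.4 with 0.1% BSA, 21 °C. CXCL12-Texas Red (100 nM) was preincubated 1 h at room temperature with compound or DMSO, then added at t=150 s. FRET read as loss of EGFP emission at 510 nm (excitation 470 nm) up to equilibrium. Ki from dose-response curves.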

Series [7] has the same target. In words: Binding affinity to Texas Red-labelled CXCL12 (unknown origin) assessed as inhibition of CXCL12-Texas Red binding to EGFP-labeled human CXCR4 expressed in HEK293 cell membranes at 3 uM pre-incubated for 1 hr by FRET-based binding assay. The method, boiled down: as §2
The target is the same in series [8]. Description: Binding affinity to Texas Red-labelled CXCL12 (unknown origin) assessed as inhibition of CXCL12-Texas Red binding to EGFP-labeled human CXCR4 expressed in HEK293 cell membranes at 30 uM pre-incubated for 1 hr by FRET-based binding assay. The method, boiled down:
as §2

For series [9] the target is unchanged. Description: Binding affinity to Texas Red-labelled CXCL12 (unknown origin) assessed as inhibition of CXCL12-Texas Red binding to EGFP-labeled human CXCR4 expressed in HEK293 cell membranes at 0.3 uM pre-incubated for 1 hr by FRET-based binding assay. An outline of the steps: as §2

T1 sequence (P48061 whole entry): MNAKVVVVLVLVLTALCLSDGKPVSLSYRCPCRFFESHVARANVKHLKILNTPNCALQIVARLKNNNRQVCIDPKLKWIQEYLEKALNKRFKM

Turning to `c1cc(CN2CCCNCCNCCCNCC2)ccc1CN1CCCNCCNCCCNCC1` [PLERIXAFOR], the Activity in [1] was 9.8%; in [2], 7.8%. Also, in series [3], the inhibition in vivo at 12.6 µmol/kg came to 33%.
On to `COc1cc(/C=C2\CCc3cc(Cl)ccc3C2=O)ccc1O`, for which, in [4], the inhibition is 70%. Moreover, the solubility kinetic at 24 h, 5 µM in [5] is above 5 µM.
With `O=C(/C=C/c1ccccc1)c1ccc(Cl)cc1`, in series [6], the inhibition was determined as 18%. The solubility kinetic at 24 h, 5 µM in series [5] was 1.17 µM (≈ 0.284 µg/mL).
In the case of `O=C(/C=C/c1ccc2c(c1)OCO2)c1ccc(Cl)cc1`, the inhibition in [7] turned out to be 25%. The solubility kinetic at 24 h, 5 µM in series [5] stood at 2.31 µM (≈ 0.662 µg/mL).
With `COc1cc(/C=C/C(=O)c2ccc(S(=O)(=O)O)cc2)ccc1O`, in [8], the inhibition was found to be 6%. Moreover, in series [5], the solubility kinetic at 24 h, 5 µM was above 5 µM.
The matching figures for `COc1cc(/C=C/C(=O)c2ccc([N+](=O)[O-])cc2)ccc1O`: 30% and above 5 µM.
Regarding `COc1cc(-c2cc(-c3ccc(Cl)cc3)nc(-c3ccccc3)n2)ccc1O`, the inhibition in series [9] stood at 20%. The solubility kinetic at 24 h, 5 µM in [5] was determined as 0.53 µM (≈ 0.206 µg/mL).

What is called inhibition is the share of the control response that was lost under treatment.
